In ChEMBL document CHEMBL1153403, “Design, synthesis, and evaluation of novel fluoroquinolone-aminoglycoside hybrid antibiotics” (J Med Chem, 2009):
Converted amounts (≈) assume the structure as drawn.

Legend:
Escherichia coli [1] = experiment: Antibacterial activity against Escherichia coli R477-100 by double-microdilution method; format: functional
Escherichia coli [2] = experiment: Antibacterial activity against Escherichia coli ATCC 25922 by double-microdilution method; format: functional
Escherichia coli [3] = experiment: Antibacterial activity against kanamycin-resistant Escherichia coli AG100B expressing aminoglycosides resistant APH(3')-1 enzyme by double-microdilution method; format: functional
Escherichia coli [4] = experiment: Antibacterial activity against kanamycin-resistant Escherichia coli AG100A expressing aminoglycosides resistant APH(3')-1 enzyme by double-microdilution method; format: functional
Bacillus subtilis = experiment: Antibacterial activity against aminoglycosides-susceptible Bacillus subtilis ATCC 6633 by double-microdilution method; format: functional
Staphylococcus aureus = experiment: Antibacterial activity against methicillin-resistant Staphylococcus aureus ATCC 43300 by double-microdilution method; format: functional
[5] = Inhibition of Escherichia coli DNA gyrase assessed as reduction in relaxed pBR322 DNA supercoiling activity after 1 hr by electrophoresis; details: read-out: IC50
How it was run: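 Supercoiling of relaxed pBR322 (12.5 ng/µL) by E. coli DNA gyrase in 35 mM Tris-Cl pH 7.5 with 24 mM KCl, 4 mM MgCl₂, 2 mM DTT, 1.8 mM spermidine, 1 mM ATP, 6.5% glycerol and 0.1 mg/mL BSA. Incubated 37 °C for 1 h, stopped with loading dye plus chloroform/isoamyl alcohol, and resolved on 1% agarose. IC50 is the concentration halving activity versus drug-free control.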

[6] = Inhibition of Escherichia coli topoisomerase 4 assessed as reduction in supercoiled pBR322 DNA relaxation activity after 30 mins by electrophoresis; details: read-out: IC50
How it was run: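 E. coli TopoIV relaxation of supercoiled pBR322 in 40 mM HEPES-KOH pH 7.6 with 100 mM potassium glutamate, 10 mM Mg(OAc)₂, 10 mM DTT, 1 mM ATP and 50 µg/mL albumin. Incubated 37 °C for 30 min, stopped with EDTA, loading dye and chloroform/isoamyl alcohol, then run on 1% agarose. Supercoiled DNA percentage was quantified from gel images. IC50 is the 50% reduction versus drug-free control.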

Escherichia coli [7] = experiment: Inhibition of protein synthesis in Escherichia coli S30 extracts assessed as luciferase activity after 1 hr by coupled transcription/translation assay; format: functional
How it was run: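 Coupled transcription/translation of the pBESTluc plasmid in E. coli S30 extract with varying compound concentrations, 37 °C for 60 min. Reactions were cooled on ice, diluted in Tris-phosphate pH 7.8 reagent, and luciferase luminescence was read immediately after substrate addition. IC50 came from concentration-response curves fitted to at least two independent experiments.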

Escherichia coli [8] = experiment: Antibacterial activity against Escherichia coli BL21 by double-microdilution method; format: functional
Escherichia coli [9] = experiment: Antibacterial activity against Escherichia coli XL1-blue by double-microdilution method; format: functional
Escherichia coli [10] = experiment: Antibacterial activity against aminoglycosides-resistant Escherichia coli XL1-blue harboring pSF815 expressing AAC(6')-APH(2'') enzyme by double-microdilution method; format: functional
Escherichia coli [11] = experiment: Resistance index, MIC for aminoglycosides-resistant Escherichia coli XL1-blue harboring pSF815 expressing AAC(6')-APH(2'') enzyme to MIC for Escherichia coli XL1-blue; format: functional
How it was run: (§1)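 Ratio of MIC on the plasmid-bearing resistant strain to MIC on its background strain (pETSACG1 vs BL21; pET9d or pSF815 vs XL1 blue). MICs by NCCLS double microdilution from starting concentrations of 384 and 1.5 µg/mL, in duplicate, two to four experiments.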

Escherichia coli [12] = experiment: Antibacterial activity against aminoglycosides-resistant Escherichia coli XL1-blue harboring pET9d expressing APH(3')-1a enzyme by double-microdilution method; format: functional
Escherichia coli [13] = experiment: Resistance index, MIC for aminoglycosides-resistant Escherichia coli XL1-blue harboring pET9d expressing APH(3')-1a enzyme to MIC for Escherichia coli XL1-blue; format: functional; how it was run: as §1
Escherichia coli [14] = experiment: Antibacterial activity against aminoglycosides-resistant Escherichia coli BL21 harboring pETSACG1 expressing APH(3')-3a enzyme by double-microdilution method; format: functional
Escherichia coli [15] = experiment: Resistance index, MIC for aminoglycosides-resistant Escherichia coli BL21 harboring pETSACG1 expressing APH(3')-3a enzyme to MIC for Escherichia coli BL21; format: functional; how it was run: as §1

NC[C@@H]1O[C@H](O[C@H]2[C@@H](O)[C@H](O[C@@H]3[C@@H](O)[C@H](N)C[C@H](N)[C@H]3O[C@H]3O[C@H](CN)[C@@H](O)[C@H](O)[C@H]3N)O[C@@H]2C(=O)Nc2ccc(-c3cn(CC(O)CN4CCN(c5cc6c(cc5F)c(=O)c(C(=O)O)cn6C5CC5)CC4)nn3)cc2)[C@H](N)[C@@H](O)[C@@H]1O (stereo not given in full)
MIC (Escherichia coli [1]): 6 µg/mL (≈ 5.18 µM) | MIC (Escherichia coli [2]): 3 µg/mL (≈ 2.59 µM) | MIC (Escherichia coli [3]): 6 µg/mL (≈ 5.18 µM) | MIC (Escherichia coli [4]): 0.75 µg/mL (≈ 0.648 µM) | MIC (Bacillus subtilis): 6 µg/mL (≈ 5.18 µM) | MIC (Staphylococcus aureus): 24 µg/mL (≈ 20.7 µM) | IC50 [5]: 73 nM | IC50 [6]: 580 nM | IC50 (Escherichia coli [7]; Escherichia coli, 1 h, read-out: IC50): 2200 nM

O=C(O)c1cn(C2CC2)c2cc(N3CCNCC3)c(F)cc2c1=O [CIPROFLOXACIN]
MIC (Escherichia coli [4]): < 0.005 µg/mL | MIC (Bacillus subtilis): 0.02 µg/mL (≈ 0.0604 µM) | MIC (Staphylococcus aureus): 0.2 µg/mL (≈ 0.604 µM) | MIC (Escherichia coli [8]): < 0.005 µg/mL | IC50 [5]: 1300 nM | IC50 [6]: 10800 nM | IC50 (Escherichia coli [7]): Not Active

NC[C@@H]1O[C@H](O[C@H]2[C@@H](O)[C@H](O[C@@H]3[C@@H](O)[C@H](N)C[C@H](N)[C@H]3O[C@H]3O[C@H](CN)[C@@H](O)[C@H](O)[C@H]3N)O[C@@H]2C(=O)Nc2ccc(-c3cn(CCN4CCN(c5cc6c(cc5F)c(=O)c(C(=O)O)cn6C5CC5)CC4)nn3)cc2)[C@H](N)[C@@H](O)[C@@H]1O
MIC (Escherichia coli [1]): 12 µg/mL (≈ 10.6 µM) | MIC (Escherichia coli [2]): 6 µg/mL (≈ 5.32 µM) | MIC (Escherichia coli [3]): 24 µg/mL (≈ 21.3 µM) | MIC (Escherichia coli [4]): 0.75 µg/mL (≈ 0.665 µM) | MIC (Bacillus subtilis): 6 µg/mL (≈ 5.32 µM) | MIC (Staphylococcus aureus): 48 µg/mL (≈ 42.5 µM)

NC[C@@H]1O[C@H](O[C@H]2[C@@H](O)[C@H](O[C@@H]3[C@@H](O)[C@H](N)C[C@H](N)[C@H]3O[C@H]3O[C@H](CN)[C@@H](O)[C@H](O)[C@H]3N)O[C@@H]2C(=O)NCc2cn(CCCCCN3CCN(c4cc5c(cc4F)c(=O)c(C(=O)O)cn5C4CC4)CC3)nn2)[C@H](N)[C@@H](O)[C@@H]1O
MIC (Escherichia coli [1]): 24 µg/mL (≈ 21.7 µM) | MIC (Escherichia coli [2]): 6 µg/mL (≈ 5.41 µM) | MIC (Escherichia coli [3]): 24 µg/mL (≈ 21.7 µM) | MIC (Escherichia coli [4]): 1.5 µg/mL (≈ 1.35 µM) | MIC (Bacillus subtilis): 12 µg/mL (≈ 10.8 µM) | MIC (Staphylococcus aureus): 48 µg/mL (≈ 43.3 µM)

NC[C@@H]1O[C@H](O[C@H]2[C@@H](O)[C@H](O[C@@H]3[C@@H](O)[C@H](N)C[C@H](N)[C@H]3O[C@H]3O[C@H](CN)[C@@H](O)[C@H](O)[C@H]3N)O[C@@H]2C(=O)Nc2ccc(-c3cn(Cc4cccc(CN5CCN(c6cc7c(cc6F)c(=O)c(C(=O)O)cn7C6CC6)CC5)c4)nn3)cc2)[C@H](N)[C@@H](O)[C@@H]1O
MIC (Escherichia coli [1]): 6 µg/mL (≈ 4.98 µM) | MIC (Escherichia coli [2]): 12 µg/mL (≈ 9.96 µM) | MIC (Escherichia coli [3]): 12 µg/mL (≈ 9.96 µM) | MIC (Escherichia coli [4]): 1.5 µg/mL (≈ 1.25 µM) | MIC (Bacillus subtilis): 6 µg/mL (≈ 4.98 µM) | MIC (Staphylococcus aureus): 12 µg/mL (≈ 9.96 µM)

NC[C@@H]1O[C@H](O[C@H]2[C@@H](O)[C@H](O[C@@H]3[C@@H](O)[C@H](N)C[C@H](N)[C@H]3O[C@H]3O[C@H](CN)[C@@H](O)[C@H](O)[C@H]3N)O[C@@H]2C(=O)NCc2cn(Cc3cccc(CN4CCN(c5cc6c(cc5F)c(=O)c(C(=O)O)cn6C5CC5)CC4)c3)nn2)[C@H](N)[C@@H](O)[C@@H]1O
MIC (Escherichia coli [1]): 6 µg/mL (≈ 5.25 µM) | MIC (Escherichia coli [2]): 6 µg/mL (≈ 5.25 µM) | MIC (Escherichia coli [3]): 12 µg/mL (≈ 10.5 µM) | MIC (Escherichia coli [4]): 0.75 µg/mL (≈ 0.657 µM) | MIC (Bacillus subtilis): 3 µg/mL (≈ 2.63 µM) | MIC (Staphylococcus aureus): 6 µg/mL (≈ 5.25 µM) | MIC (Escherichia coli [9]): 6 µg/mL (≈ 5.25 µM) | MIC (Escherichia coli [10]): 24 µg/mL (≈ 21 µM) | Ratio (Escherichia coli [11]): 4 | MIC (Escherichia coli [12]): 6 µg/mL (≈ 5.25 µM) | Ratio (Escherichia coli [13]): 1 | MIC (Escherichia coli [8]): 0.4 µg/mL (≈ 0.35 µM) | MIC (Escherichia coli [14]): 0.4 µg/mL (≈ 0.35 µM) | Ratio (Escherichia coli [15]): 1

NC[C@@H]1O[C@H](O[C@H]2[C@@H](O)[C@H](O[C@@H]3[C@@H](O)[C@H](N)C[C@H](N)[C@H]3O[C@H]3O[C@H](CN)[C@@H](O)[C@H](O)[C@H]3N)O[C@@H]2C(=O)Nc2ccc(-c3cn(CCCN4CCN(c5cc6c(cc5F)c(=O)c(C(=O)O)cn6C5CC5)CC4)nn3)cc2)[C@H](N)[C@@H](O)[C@@H]1O
MIC (Escherichia coli [1]): 6 µg/mL (≈ 5.25 µM) | MIC (Escherichia coli [2]): 3 µg/mL (≈ 2.63 µM) | MIC (Escherichia coli [3]): 12 µg/mL (≈ 10.5 µM) | MIC (Escherichia coli [4]): 1.5 µg/mL (≈ 1.31 µM) | MIC (Bacillus subtilis): 6 µg/mL (≈ 5.25 µM) | MIC (Staphylococcus aureus): 48 µg/mL (≈ 42 µM)

NC[C@@H]1O[C@H](O[C@H]2[C@@H](O)[C@H](O[C@@H]3[C@@H](O)[C@H](N)C[C@H](N)[C@H]3O[C@H]3O[C@H](CN)[C@@H](O)[C@H](O)[C@H]3N)O[C@@H]2C(=O)NCc2cn(CCOCCN3CCN(c4cc5c(cc4F)c(=O)c(C(=O)O)cn5C4CC4)CC3)nn2)[C@H](N)[C@@H](O)[C@@H]1O
MIC (Escherichia coli [1]): 12 µg/mL (≈ 10.8 µM) | MIC (Escherichia coli [2]): 6 µg/mL (≈ 5.4 µM) | MIC (Escherichia coli [3]): 12 µg/mL (≈ 10.8 µM) | MIC (Escherichia coli [4]): 1.5 µg/mL (≈ 1.35 µM) | MIC (Bacillus subtilis): 12 µg/mL (≈ 10.8 µM) | MIC (Staphylococcus aureus): 24 µg/mL (≈ 21.6 µM)
